These results are taken from ChEMBL document CHEMBL1121685, “Development of new mitomycin C and porfiromycin analogues” (J Med Chem, 1981).

What is called T/C is the result in the treated group divided by that in the control group, in per cent.

The subject of data set [1] is Mus musculus. The experiment in a line: Number of tumored survivors, 45 days after administration of compound at a dose of 18 mg/kg/day in mice. Type of data set: functional.
In data set [2] the test system is Mus musculus. The experiment in a line: Activity of compound dose of 9 mg/kg/day against Murine B-16 Melanocarcinoma in mice. Format: functional.
In data set [3] the test system is Mus musculus. The experiment in a line: Effect of compound on total white blood cell count in BDG1 male mice, after intraperitoneal administration at a dose of 29.6 mg/kg on day 3. Format: functional. In outline: (§1)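 Single ip dose given on day 0 to BDG1 male mice over a descending dose series. Total white blood cell count is expressed as % change from untreated control on days 3, 5 and 7. Significance is flagged at p ≤ 0.05 and p ≤ 0.01.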

Data set [4] deals with Mus musculus. The experiment in a line: Effect of compound on total white blood cell count in BDG1 male mice, after intraperitoneal administration at a dose of 50.9 mg/kg on day 3. Format: functional. In outline:
(§2)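 Single ip dose given on day 0 to BDG₁ male mice. Total white blood cell count measured on days 3, 5 and 7, expressed as % change from control. Highest dose was at the LD₅₀, or at twice the optimal dose where so footnoted. Significance reported at p ≤ 0.05 and p ≤ 0.01. D marks death of one or more mice.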

The test system of data set [5] is Mus musculus. The experiment in a line: Effect of compound on total white blood cell count in BDG1 male mice, after intraperitoneal administration at a dose 29.6 mg/kg on day 7. Type of data set: functional. In outline:
(§3)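 BDG₁ male mice received a single ip dose on day 0. The dose series topped out at the LD₅₀ level, or at twice the optimal dose for some agents. Total white blood cell count was taken on days 3, 5 and 7 and expressed as % change from untreated controls. Significance was set at p ≤ 0.05 or p ≤ 0.01.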

A short description of data set [6]: Therapeutic ratio is expressed as ratio of optimal dose and minimum effective dose. The note with it: mouse; read-out: TR. Format: ADME. In outline:
(§4)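 10⁶ P-388 ascites cells implanted ip in CDF₁ female mice. Six mice per dose, 10 saline-injected controls, and a concurrent mitomycin C reference group. %T/C = median survival time of treated/control × 100. MED is the lowest dose giving %T/C > 125. Therapeutic ratio = optimal dose/MED.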

The species entered for data set [7] is Mus musculus. The experiment in a line: Half-wave potential produced by the compound at their optimal dose. Format: functional. Details: unit not given here.
Data set [8] concerns Mus musculus. The experiment in a line: Activity of compound dose of 2.25 mg/kg/day against Murine B-16 Melanocarcinoma in mice. Format: functional.
Data set [9] relates to Mus musculus. The experiment in a line: Effect of compound on total white blood cell count in BDG1 male mice, after intraperitoneal administration at a dose of 22.2 mg/kg on day 7. Type of data set: functional. In outline: as §1
Data set [10] relates to Mus musculus. The experiment in a line: Effect of compound on total white blood cell count in BDG1 male mice, after intraperitoneal administration at a dose of 39.4 mg/kg on day 5. Format: functional. In outline: as §1
The test system of data set [11] is Mus musculus. The experiment in a line: Activity of compound dose of 1.13 mg/kg/day against Murine B-16 Melanocarcinoma in mice. Format: functional.
Data set [12] concerns Mus musculus. The experiment in a line: Activity of compound dose of 36 mg/kg/day against Murine B-16 Melanocarcinoma in mice. Type of data set: functional.
Data set [13] relates to Mus musculus. The experiment in a line: Effect of compound on total white blood cell count in BDG1 male mice, after intraperitoneal administration at a dose of 22.2 mg/kg on day 3. Type of data set: functional. In outline:
as §1

Data set [14] concerns Mus musculus. The experiment in a line: Minimum effective dose that show activity against P-388 murine leukemia cells in CDF1 female mice, after intraperitoneal administration (optimal dose is 12.8 mg/kg). Type of data set: functional. The note with it: P388, ip, read-out: MED. In outline:
as §4

For data set [15], the species on record is Mus musculus. The experiment in a line: Degree of leukopenia produced by compound is assessed form Percent change in white cells on days 5. Format: functional. In outline:
as §3

Data set [16] deals with Mus musculus. The experiment in a line: Effect of compound on total white blood cell count in BDG1 male mice, after intraperitoneal administration at a dose of 39.4 mg/kg on day 3. Format: functional. In outline: as §1
Data set [17] deals with Mus musculus. The experiment in a line: Effect of compound on total white blood cell count in BDG1 male mice, after intraperitoneal administration at a dose of 22.2 mg/kg on day 5. Type of data set: functional. In outline: as §1
Data set [18] relates to Mus musculus. The experiment in a line: Antitumor activity against P-388 murine leukemia cells in CDF1 female mice after intraperitoneal administration at the specified optimal dose of 12.8 mg/kg. Type of data set: functional.
For data set [19], the system named is Mus musculus. The experiment in a line: Number of cured survivors, 45 days after administration of compound at a dose of 36 mg/kg/day in mice. Type of data set: functional.
For data set [20], the system named is Mus musculus. The experiment in a line: Effect of compound on total white blood cell count in BDG1 male mice, after intraperitoneal administration at a dose of 29.6 mg/kg on day 5. Format: functional. In outline:
as §1

Data set [21] deals with Mus musculus. The experiment in a line: Effect of compound on total white blood cell count in BDG1 male mice, after intraperitoneal administration at a dose of 50.9 mg/kg on day 7. Type of data set: functional. In outline: as §2
Data set [22] concerns Mus musculus. The experiment in a line: Activity of compound dose of 18 mg/kg/day against Murine B-16 Melanocarcinoma in mice. Format: functional.
Data set [23] concerns Mus musculus. The experiment in a line: Activity of compound dose of 4.5 mg/kg/day against Murine B-16 Melanocarcinoma in mice. Format: functional.
Data set [24] has as its system Mus musculus. The experiment in a line: Number of cured survivors, 45 days after administration of compound at a dose of 18 mg/kg/day in mice. Type of data set: functional.
Data set [25] relates to Mus musculus. The experiment in a line: Effect of compound on total white blood cell count in BDG1 male mice, after intraperitoneal administration at a dose of 3 mg/kg on day 5. Format: functional. In outline:
as §1

Data set [26] relates to Mus musculus. The experiment in a line: Effect of compound on total white blood cell count in BDG1 male mice, after intraperitoneal administration at a dose of 1.69 mg/kg on day 3. Format: functional. In outline: as §3
Data set [27] concerns Mus musculus. The experiment in a line: Effect of compound on total white blood cell count in BDG1 male mice, after intraperitoneal administration at a dose of 1.27 mg/kg on day 5. Type of data set: functional. In outline: as §3
In data set [28] the test system is Mus musculus. The experiment in a line: Effect of compound on total white blood cell count in BDG1 male mice, after intraperitoneal administration at a dose of 1.27 mg/kg on day 3. Type of data set: functional. In outline:
as §3

In data set [29] the test system is Mus musculus. The experiment in a line: Effect of compound on total white blood cell count in BDG1 male mice, after intraperitoneal administration at a dose of 1.27 mg/kg on day 7. Type of data set: functional. In outline: as §3
Data set [30] has as its system Mus musculus. The experiment in a line: Effect of compound on total white blood cell count in BDG1 male mice, after intraperitoneal administration at a dose of 2.55 mg/kg on day 3. Type of data set: functional. In outline:
as §1

In data set [31] the test system is Mus musculus. The experiment in a line: Effect of compound on total white blood cell count in BDG1 male mice, after intraperitoneal administration at a dose of 3 mg/kg on day 3. Type of data set: functional. In outline: as §1
For data set [32], the species on record is Mus musculus. The experiment in a line: Degree of leukopenia produced by compound is assessed form Percent change in white cells on day 7. Type of data set: functional. In outline:
as §3

In data set [33] the test system is Mus musculus. The experiment in a line: Effect of compound on total white blood cell count in BDG1 male mice, after intraperitoneal administration at a dose of 3 mg/kg on day 7. Type of data set: functional. In outline:
as §1

The subject of data set [34] is Mus musculus. The experiment in a line: Effect of compound on total white blood cell count in BDG1 male mice, after intraperitoneal administration at a dose of 1.69 mg/kg on day 5. Format: functional. In outline:
as §3

Data set [35] concerns Mus musculus. The experiment in a line: Effect of compound on total white blood cell count in BDG1 male mice, after intraperitoneal administration at a dose of 2.55 mg/kg on day 7. Type of data set: functional. In outline: as §1
Data set [36] relates to Mus musculus. The experiment in a line: Antitumor activity against P-388 murine leukemia cells in CDF1 female mice after intraperitoneal administration at the specified optimal dose of 1.6 mg/kg. Format: functional.
Data set [37] relates to Mus musculus. The experiment in a line: Effect of compound on total white blood cell count in BDG1 male mice, after intraperitoneal administration at a dose of 1.69 mg/kg on day 7. Format: functional. In outline: as §3
The subject of data set [38] is Mus musculus. The experiment in a line: Effect of compound on total white blood cell count in BDG1 male mice, after intraperitoneal administration at a dose of 2.55 mg/kg on day 5. Type of data set: functional. In outline: as §1
The subject of data set [39] is Mus musculus. The experiment in a line: Minimum effective dose that show activity against P-388 murine leukemia cells in CDF1 female mice, after intraperitoneal administration (optimal dose is 1.6 mg/kg). Type of data set: functional. The note with it: P388, ip, read-out: MED.

Consider `COC12[C@@H]3N[C@@H]3CN1C1=C(C(=O)C(NCc3ccco3)=C(C)C1=O)[C@@H]2COC(N)=O` (stereo partly specified), for which the figures for the Survivors with Mus musculus [1], in the data set with Mus musculus [19] and in the data set with Mus musculus [24] were 1, 6 and 3, respectively. For the same compound, the T/C with Mus musculus [2] turned out to be 186%; in the data set on Mus musculus [8] it was 148%; with Mus musculus [11], 125%; in the data set with Mus musculus [12], 247%; with Mus musculus [18] it was 276%; in the data set on Mus musculus [22] it was 219%. Besides, the T/C in the data set on Mus musculus [23] was determined as 170%. Further, the Change is given as -78% with Mus musculus [3]; -76% in the data set with Mus musculus [4]; 0% with Mus musculus [5]; -1% in the data set with Mus musculus [9]; -74% in the data set on Mus musculus [10]; -70% in the data set on Mus musculus [13]. Further, the Change is on record as -54% in the data set listed under Mus musculus [15]; -84% in the data set on Mus musculus [16]; 62% with Mus musculus [17]; -67% in the data set on Mus musculus [20]; -64% with Mus musculus [21]. For the same compound, in data set [6], the selectivity ratio is over 32. The compound also had an E1/2 in the data set filed under Mus musculus [7] of -0.39. Further, in the data set with Mus musculus [14], the minimal effective dose was under 0.4 mg/kg.

Consider `COC12[C@@H]3N[C@@H]3CN1C1=C(C(=O)C(N3CC3)=C(C)C1=O)[C@@H]2COC(N)=O` (stereo partly specified), for which the Change with Mus musculus [25] was 3%; with Mus musculus [26], 16%; in the data set with Mus musculus [27] it was 27%; with Mus musculus [28] it was -16%; in the data set on Mus musculus [29], 3%; in the data set with Mus musculus [30] it was 15%. The Change in the data set with Mus musculus [31] is given as -12%; in the data set listed under Mus musculus [32], -11%; with Mus musculus [33], 13%; in the data set with Mus musculus [34], 9%; in the data set with Mus musculus [35], 18%; in the data set on Mus musculus [37], -11%. Further, in the data set on Mus musculus [38], the Change was 34%. Besides, the selectivity ratio in data set [6] turned out to be 64. The compound further came in with an E1/2 in the data set listed under Mus musculus [7] of -0.31. The compound further displayed a T/C in the data set on Mus musculus [36] of 266%. In addition, in the data set on Mus musculus [39], the minimal effective dose turned out to be 0.025 mg/kg.
